Laboratory results: ChEMBL document CHEMBL1156877, “Discovery of 6-benzyloxyquinolines as c-Met selective kinase inhibitors” (Bioorg Med Chem Lett, 2010)
≈ marks a conversion by molar mass, not a printed value.

Key:
[1] = biological target: Protein kinase C alpha type (Homo sapiens, UniProt P17252); assay: Inhibition of recombinant PKCalpha by IMAP assay
Summary of the method: (§1)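 Recombinant enzyme mixed with test compound and substrate peptide/ATP solution, incubated 90 min at 30 °C; enzyme quantity, ATP, substrate and cation set per kinase. IMAP reagent then added for 5 min at room temperature, and peptide phosphorylation quantified by fluorescence polarization.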

[2] = biological target: Tyrosine-protein kinase ABL1 (Homo sapiens, UniProt P00519); assay: Inhibition of recombinant Abl by TR-FRET assay
Summary of the method: (§2)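 Recombinant tyrosine kinase incubated with test compound and substrate peptide/ATP for 90 min at 30 °C; enzyme amount, ATP level, substrate and cation vary by kinase. Reaction stopped, then TR-FRET reagent with europium-labelled anti-phospho-substrate antibody added for 5 min at room temperature; substrate phosphorylation read as time-resolved fluorescence.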

CAPAN-1 = assay: Cytotoxicity against human Capan1 cells after 96 hrs by WST8 assay; settings: CAPAN-1, 96 h
[3] = Inhibition of recombinant PDGFR by TR-FRET assay; summary of the method: as §2
[4] = biological target: T1, Receptor-type tyrosine-protein kinase FLT3 (Homo sapiens, UniProt P36888); assay: Inhibition of recombinant Flt3 by TR-FRET assay; summary of the method: as §2
T1 sequence (P36888 whole entry): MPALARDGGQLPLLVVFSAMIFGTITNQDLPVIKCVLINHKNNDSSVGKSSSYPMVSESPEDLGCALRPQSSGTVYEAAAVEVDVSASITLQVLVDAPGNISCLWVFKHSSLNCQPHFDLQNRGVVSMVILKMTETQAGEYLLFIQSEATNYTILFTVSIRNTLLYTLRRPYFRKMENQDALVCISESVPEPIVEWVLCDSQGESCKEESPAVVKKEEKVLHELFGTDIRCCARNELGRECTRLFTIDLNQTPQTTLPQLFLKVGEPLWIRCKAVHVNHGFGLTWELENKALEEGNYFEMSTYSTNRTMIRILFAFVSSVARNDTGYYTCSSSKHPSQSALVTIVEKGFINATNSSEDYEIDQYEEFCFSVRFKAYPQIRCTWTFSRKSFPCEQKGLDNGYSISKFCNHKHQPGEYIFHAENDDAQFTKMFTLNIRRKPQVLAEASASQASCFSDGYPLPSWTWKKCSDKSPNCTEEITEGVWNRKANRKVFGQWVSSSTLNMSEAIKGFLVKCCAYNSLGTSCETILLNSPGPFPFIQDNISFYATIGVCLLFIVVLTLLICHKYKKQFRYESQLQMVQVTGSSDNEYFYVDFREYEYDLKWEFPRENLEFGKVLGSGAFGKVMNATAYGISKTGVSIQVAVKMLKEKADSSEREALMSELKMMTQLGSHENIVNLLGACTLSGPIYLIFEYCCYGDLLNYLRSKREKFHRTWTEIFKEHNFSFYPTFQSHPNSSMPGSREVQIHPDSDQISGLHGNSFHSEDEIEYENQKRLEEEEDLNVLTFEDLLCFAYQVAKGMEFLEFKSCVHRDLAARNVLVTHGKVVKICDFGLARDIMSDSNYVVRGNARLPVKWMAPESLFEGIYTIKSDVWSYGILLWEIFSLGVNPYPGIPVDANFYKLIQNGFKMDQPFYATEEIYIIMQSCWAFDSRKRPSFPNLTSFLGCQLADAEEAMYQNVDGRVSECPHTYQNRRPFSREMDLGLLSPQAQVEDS

Ephrin type-A receptor 2 = Ephrin type-A receptor 2 (Homo sapiens, UniProt P29317); assay: Inhibition of recombinant EphA2 by TR-FRET assay; summary of the method: as §2
NCI-H460 = assay: Cytotoxicity against human NCI-H460 cells after 96 hrs by WST8 assay; settings: NCI-H460, 96 h
MKN-45 = assay: Cytotoxicity against human MKN45 cells after 96 hrs by WST8 assay; assay type: functional, cell-based; settings: MKN-45, 96 h
Summary of the method: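 Tumour cells exposed to a range of compound concentrations for 96 h; cytotoxicity read with WST-8 cell counting kit.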

DU-145 = assay: Cytotoxicity against human DU145 cells after 96 hrs by WST8 assay; settings: DU-145, 96 h
[5] = biological target: Macrophage-stimulating protein receptor (Homo sapiens, UniProt Q04912); assay: Inhibition of recombinant RON by TR-FRET assay; summary of the method: as §2
[6] = biological target: Insulin-like growth factor 1 receptor (Homo sapiens, UniProt P08069); assay: Inhibition of recombinant IGF1R by TR-FRET assay; summary of the method: as §2
BXPC-3 = assay: Cytotoxicity against human BxPC3 cells after 96 hrs by WST8 assay; settings: BXPC-3, 96 h
[7] = biological target: Mast/stem cell growth factor receptor Kit (Homo sapiens, UniProt P10721); assay: Inhibition of recombinant Kit by TR-FRET assay; summary of the method: as §2
[8] = biological target: Protein kinase C beta type (Homo sapiens, UniProt P05771); assay: Inhibition of recombinant PKCbeta2 by IMAP assay; summary of the method: as §1
[9] = biological target: RAC-alpha serine/threonine-protein kinase (Homo sapiens, UniProt P31749); assay: Inhibition of recombinant AKT1 by IMAP assay; summary of the method: as §1
WiDr = assay: Cytotoxicity against human WiDr cells after 96 hrs by WST8 assay
ASPC1 = assay: Cytotoxicity against human AsPC1 cells after 96 hrs by WST8 assay; settings: ASPC1, 96 h
[10] = Solubility in fasted state simulated intestinal fluid; assay type: physicochemical
MCF7 = assay: Cytotoxicity against human MCF7 cells after 96 hrs by WST8 assay; settings: MCF7, 96 h
[11] = biological target: Cyclin-dependent kinase 1 (Homo sapiens, UniProt P06493); assay: Inhibition of recombinant CDK1 by IMAP assay; summary of the method: as §1
HCT-116 = assay: Cytotoxicity against human HCT116 cells after 96 hrs by WST8 assay; settings: HCT-116, 96 h
CWR22R = assay: Cytotoxicity against human 22Rv1 cells after 96 hrs by WST8 assay; settings: 22Rv1, 96 h
PC-3 = assay: Cytotoxicity against human PC3 cells after 96 hrs by WST8 assay; settings: PC-3, 96 h
Calu-6 = assay: Cytotoxicity against human Calu6 cells after 96 hrs by WST8 assay; settings: Calu-6, 96 h
[12] = biological target: Tyrosine-protein kinase Yes (Homo sapiens, UniProt P07947); assay: Inhibition of recombinant YES by TR-FRET assay; summary of the method: as §2
Sequence of Tyrosine-protein kinase Yes (P07947 whole entry): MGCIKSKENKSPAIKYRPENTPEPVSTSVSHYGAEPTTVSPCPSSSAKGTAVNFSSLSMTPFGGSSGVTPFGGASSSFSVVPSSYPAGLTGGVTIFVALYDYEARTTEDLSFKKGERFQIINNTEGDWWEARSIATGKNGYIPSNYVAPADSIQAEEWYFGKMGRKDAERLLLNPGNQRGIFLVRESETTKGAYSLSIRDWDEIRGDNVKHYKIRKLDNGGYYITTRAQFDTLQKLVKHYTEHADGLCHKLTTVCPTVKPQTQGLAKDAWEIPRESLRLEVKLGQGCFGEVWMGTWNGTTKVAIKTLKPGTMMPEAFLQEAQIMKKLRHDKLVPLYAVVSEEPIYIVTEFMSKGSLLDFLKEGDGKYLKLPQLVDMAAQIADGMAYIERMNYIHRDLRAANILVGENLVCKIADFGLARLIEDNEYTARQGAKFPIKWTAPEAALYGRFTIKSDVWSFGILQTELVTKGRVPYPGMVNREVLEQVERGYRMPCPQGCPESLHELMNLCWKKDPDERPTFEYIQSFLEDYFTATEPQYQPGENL

Sequence of Cyclin-dependent kinase 1 (P06493 whole entry): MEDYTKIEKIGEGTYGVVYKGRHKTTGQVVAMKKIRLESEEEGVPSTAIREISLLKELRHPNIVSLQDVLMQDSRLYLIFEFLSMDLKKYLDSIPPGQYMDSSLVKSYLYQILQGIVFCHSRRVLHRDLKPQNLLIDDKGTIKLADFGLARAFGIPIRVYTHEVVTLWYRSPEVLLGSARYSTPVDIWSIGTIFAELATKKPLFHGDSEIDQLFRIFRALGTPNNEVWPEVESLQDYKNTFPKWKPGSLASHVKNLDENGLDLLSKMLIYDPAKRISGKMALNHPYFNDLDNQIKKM
Sequence of Macrophage-stimulating protein receptor (Q04912 25-304 limits assumed): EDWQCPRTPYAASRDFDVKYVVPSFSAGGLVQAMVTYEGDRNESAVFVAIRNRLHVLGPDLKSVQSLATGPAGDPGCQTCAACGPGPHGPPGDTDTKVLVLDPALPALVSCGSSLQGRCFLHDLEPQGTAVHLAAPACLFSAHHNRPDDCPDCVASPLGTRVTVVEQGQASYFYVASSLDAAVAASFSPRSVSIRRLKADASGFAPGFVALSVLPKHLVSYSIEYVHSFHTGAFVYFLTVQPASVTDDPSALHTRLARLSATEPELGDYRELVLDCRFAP
Sequence of Macrophage-stimulating protein receptor (Q04912 310-1400 limits assumed): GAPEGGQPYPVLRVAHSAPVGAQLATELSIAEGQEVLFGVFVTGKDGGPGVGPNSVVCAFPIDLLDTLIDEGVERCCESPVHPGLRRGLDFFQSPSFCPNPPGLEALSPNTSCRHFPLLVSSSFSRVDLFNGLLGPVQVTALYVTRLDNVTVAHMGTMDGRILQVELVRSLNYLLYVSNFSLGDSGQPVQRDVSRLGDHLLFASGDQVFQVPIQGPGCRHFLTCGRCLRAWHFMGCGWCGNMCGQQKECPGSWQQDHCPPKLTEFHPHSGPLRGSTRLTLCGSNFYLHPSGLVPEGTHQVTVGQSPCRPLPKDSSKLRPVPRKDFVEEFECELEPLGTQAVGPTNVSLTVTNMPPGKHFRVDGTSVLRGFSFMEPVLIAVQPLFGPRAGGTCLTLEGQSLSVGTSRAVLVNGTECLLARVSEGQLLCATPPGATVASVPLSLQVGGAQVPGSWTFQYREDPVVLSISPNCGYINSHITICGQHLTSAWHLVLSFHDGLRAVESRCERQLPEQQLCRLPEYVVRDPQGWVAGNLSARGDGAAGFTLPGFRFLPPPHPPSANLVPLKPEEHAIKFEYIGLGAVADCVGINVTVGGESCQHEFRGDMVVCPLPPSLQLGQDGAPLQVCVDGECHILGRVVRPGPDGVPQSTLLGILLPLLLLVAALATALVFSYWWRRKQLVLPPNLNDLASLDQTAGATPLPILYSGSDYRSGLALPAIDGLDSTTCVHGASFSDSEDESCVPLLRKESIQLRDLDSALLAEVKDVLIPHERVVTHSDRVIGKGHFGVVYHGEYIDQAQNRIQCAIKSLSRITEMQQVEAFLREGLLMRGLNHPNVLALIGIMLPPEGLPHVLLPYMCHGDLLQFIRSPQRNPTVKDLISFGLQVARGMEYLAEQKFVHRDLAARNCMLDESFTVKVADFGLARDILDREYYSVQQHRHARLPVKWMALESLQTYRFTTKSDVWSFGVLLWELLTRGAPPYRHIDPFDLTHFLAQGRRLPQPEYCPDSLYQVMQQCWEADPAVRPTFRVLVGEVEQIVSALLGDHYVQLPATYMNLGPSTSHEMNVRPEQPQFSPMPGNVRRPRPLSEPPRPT
Sequence of Insulin-like growth factor 1 receptor (P08069 31-736 limits assumed): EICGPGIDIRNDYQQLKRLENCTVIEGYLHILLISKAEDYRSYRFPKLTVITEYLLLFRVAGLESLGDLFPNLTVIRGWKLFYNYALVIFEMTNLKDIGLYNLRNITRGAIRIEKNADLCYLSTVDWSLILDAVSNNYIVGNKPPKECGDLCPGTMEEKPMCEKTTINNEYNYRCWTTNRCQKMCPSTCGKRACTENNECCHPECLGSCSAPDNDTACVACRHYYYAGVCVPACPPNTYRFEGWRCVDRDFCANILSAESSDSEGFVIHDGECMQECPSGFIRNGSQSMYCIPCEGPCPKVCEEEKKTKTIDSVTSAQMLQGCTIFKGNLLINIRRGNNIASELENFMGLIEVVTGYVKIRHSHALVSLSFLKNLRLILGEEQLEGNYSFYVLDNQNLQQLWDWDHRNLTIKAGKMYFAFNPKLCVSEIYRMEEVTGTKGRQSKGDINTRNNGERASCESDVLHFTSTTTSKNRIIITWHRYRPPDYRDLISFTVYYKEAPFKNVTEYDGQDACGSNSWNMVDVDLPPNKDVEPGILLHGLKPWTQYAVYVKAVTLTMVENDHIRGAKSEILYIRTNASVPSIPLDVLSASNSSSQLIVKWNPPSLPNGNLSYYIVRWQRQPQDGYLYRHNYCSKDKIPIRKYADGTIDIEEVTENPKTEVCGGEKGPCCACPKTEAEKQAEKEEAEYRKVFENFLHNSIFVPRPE
Sequence of Insulin-like growth factor 1 receptor (P08069 741-1367 limits assumed): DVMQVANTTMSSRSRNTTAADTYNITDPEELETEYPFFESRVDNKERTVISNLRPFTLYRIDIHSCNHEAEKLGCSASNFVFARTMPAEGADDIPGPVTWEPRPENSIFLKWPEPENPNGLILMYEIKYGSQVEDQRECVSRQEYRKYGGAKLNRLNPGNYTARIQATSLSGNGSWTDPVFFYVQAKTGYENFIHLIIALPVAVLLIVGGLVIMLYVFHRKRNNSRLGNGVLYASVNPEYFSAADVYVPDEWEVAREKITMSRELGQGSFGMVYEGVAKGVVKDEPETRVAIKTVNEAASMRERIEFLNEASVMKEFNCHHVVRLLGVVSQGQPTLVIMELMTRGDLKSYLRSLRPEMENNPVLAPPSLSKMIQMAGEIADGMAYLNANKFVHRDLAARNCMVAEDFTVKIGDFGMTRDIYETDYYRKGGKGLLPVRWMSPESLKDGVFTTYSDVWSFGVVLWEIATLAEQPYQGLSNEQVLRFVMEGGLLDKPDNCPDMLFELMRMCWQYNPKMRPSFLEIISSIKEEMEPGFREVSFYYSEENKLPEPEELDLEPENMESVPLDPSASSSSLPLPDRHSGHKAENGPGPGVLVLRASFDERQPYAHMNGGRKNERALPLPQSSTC
Sequence of RAC-alpha serine/threonine-protein kinase (P31749 whole entry): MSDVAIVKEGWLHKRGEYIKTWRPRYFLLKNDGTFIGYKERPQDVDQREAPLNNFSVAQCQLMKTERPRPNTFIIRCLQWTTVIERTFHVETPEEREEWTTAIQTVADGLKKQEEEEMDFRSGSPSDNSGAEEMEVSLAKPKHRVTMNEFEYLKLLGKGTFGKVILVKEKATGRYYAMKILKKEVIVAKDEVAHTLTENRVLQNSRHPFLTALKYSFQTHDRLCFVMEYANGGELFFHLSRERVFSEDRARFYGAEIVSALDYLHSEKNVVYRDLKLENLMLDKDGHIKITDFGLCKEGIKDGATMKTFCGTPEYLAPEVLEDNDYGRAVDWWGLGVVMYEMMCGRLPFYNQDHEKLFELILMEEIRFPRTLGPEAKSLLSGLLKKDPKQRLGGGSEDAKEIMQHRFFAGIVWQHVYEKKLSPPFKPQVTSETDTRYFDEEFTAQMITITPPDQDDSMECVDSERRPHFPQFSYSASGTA
Sequence of Mast/stem cell growth factor receptor Kit (P10721 whole entry): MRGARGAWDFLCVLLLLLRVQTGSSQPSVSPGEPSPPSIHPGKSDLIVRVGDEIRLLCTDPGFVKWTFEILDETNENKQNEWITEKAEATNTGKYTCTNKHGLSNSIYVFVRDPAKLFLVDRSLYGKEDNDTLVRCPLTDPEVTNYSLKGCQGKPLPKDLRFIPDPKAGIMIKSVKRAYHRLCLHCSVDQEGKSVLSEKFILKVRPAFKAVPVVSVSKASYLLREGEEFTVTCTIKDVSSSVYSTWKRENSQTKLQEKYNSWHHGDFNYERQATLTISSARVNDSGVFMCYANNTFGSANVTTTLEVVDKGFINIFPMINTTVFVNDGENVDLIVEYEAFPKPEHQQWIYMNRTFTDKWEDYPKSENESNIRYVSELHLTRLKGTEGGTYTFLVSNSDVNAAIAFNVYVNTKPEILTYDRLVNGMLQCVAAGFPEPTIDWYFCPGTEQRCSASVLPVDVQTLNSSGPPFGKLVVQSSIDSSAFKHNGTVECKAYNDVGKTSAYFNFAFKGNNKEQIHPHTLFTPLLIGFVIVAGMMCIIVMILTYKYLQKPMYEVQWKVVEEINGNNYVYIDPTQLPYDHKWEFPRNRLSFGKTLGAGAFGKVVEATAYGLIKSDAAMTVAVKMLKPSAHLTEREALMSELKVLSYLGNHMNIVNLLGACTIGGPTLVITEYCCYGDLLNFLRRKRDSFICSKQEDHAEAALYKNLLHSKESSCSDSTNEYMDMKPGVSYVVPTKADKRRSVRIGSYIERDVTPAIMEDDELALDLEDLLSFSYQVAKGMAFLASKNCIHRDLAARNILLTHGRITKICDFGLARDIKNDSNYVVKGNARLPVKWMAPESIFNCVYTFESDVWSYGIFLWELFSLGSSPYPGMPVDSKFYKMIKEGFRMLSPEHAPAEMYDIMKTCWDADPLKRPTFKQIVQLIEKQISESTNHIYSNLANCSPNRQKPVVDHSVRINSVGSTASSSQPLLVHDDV

IC50 [1]: > 50 µM | IC50 [2]: > 50 µM | IC50 [3]: > 50 µM | IC50 [4]: 15 µM | IC50 (Ephrin type-A receptor 2): 5.2 µM | IC50 [5]: 0.23 µM | IC50 [6]: 27 µM | IC50 [7]: 41 µM | IC50 [8]: > 50 µM | IC50 [9]: > 50 µM | solubility [10]: 345 µg/mL (≈ 823 µM) | IC50 [11]: > 50 µM | IC50 [12]: > 50 µM
SMILES: C[C@@H](Oc1ccc2ncc(C3CC3C(N)=O)cc2c1)c1c(Cl)ccc(F)c1Cl (stereo not given in full)
IC50 (CAPAN-1): > 1 µM | IC50 (NCI-H460): > 1 µM | IC50 (MKN-45): 0.093 µM | IC50 (DU-145): > 1 µM | IC50 (BXPC-3): > 1 µM | IC50 (WiDr): > 1 µM | IC50 (ASPC1): > 1 µM | IC50 (MCF7): > 1 µM | IC50 (HCT-116): > 1 µM | IC50 (CWR22R): > 1 µM | IC50 (PC-3): > 1 µM | IC50 (Calu-6): > 1 µM
